The source made the active and inactive calls. The calls are words filed in the database; no cut-off is given here.
Columns and labels:
CL1-0 [1] = experiment: Decrease in IkappaB protein level in TNF-alpha-stimulated human CL1-0 cells by Western blot; format: functional, cell-based
Method in brief: (§1)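 CL1-0 cells serum-starved overnight, pretreated with various drug concentrations, then stimulated with TNF-α for 4 h. Lysates (50 µg) resolved by 10% SDS-PAGE, blotted, probed with specific antibodies in TBS pH 7.5/0.05% Tween 20/5% milk, HRP secondaries, chemiluminescent film detection; a representative blot shown.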

A549 [2] = experiment: Decrease in RelA binding affinity to NF-kappaB response element on COX2 promoter in human A549 cells by chromatin immunoprecipitation assay; format: functional, cell-based
Method in brief: (§2)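 A549 cells, untreated or treated with drug plus TNF-α for 4 h, cross-linked with 1% formaldehyde (quenched with 0.125 M glycine), lysed, sonicated 12 W for 45 s, immunoprecipitated overnight at 4 °C with anti-RelA, anti-p50 or anti-RelB, collected on protein A/G beads. Cross-links reversed at 65 °C overnight; COX-2 promoter (nt -359 to +106) PCR-amplified 35 cycles, 2% agarose gel, input chromatin as control.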

CL1-0 [3] = experiment: Growth inhibition of human CL1-0 cells at >0.25 ug/mL; format: functional, cell-based
[4] = Cell cycle arrest in human CL1-0 cells assessed as accumulation at G2/M phase after 24 hrs by flow cytometry; format: functional, cell-based
Method in brief: (§3)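 CL1-0 cells seeded at 2×10^5 per 60 mm dish, incubated 24 h, then exposed to various drug concentrations for 2, 6, 12, 16 or 24 h. Harvested cells fixed in cold 70% ethanol at 4 °C for 16 h, treated with RNase A (20 µg/mL, 37 °C, 30 min), stained with propidium iodide (50 µg/mL, 4 °C, 30 min), analysed at once by flow cytometry for phase distribution.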

[5] = Cell cycle arrest in human CL1-0 cells assessed as accumulation at G2/M phase after 2 hrs by flow cytometry; format: functional, cell-based; method in brief: as §3
[6] = Cell cycle arrest in human CL1-0 cells assessed as accumulation at G2/M phase after 12 hrs by flow cytometry; format: functional, cell-based; method in brief: as §3
[7] = Cell cycle arrest in human CL1-0 cells assessed as accumulation at S phase after 24 hrs by flow cytometry; format: functional, cell-based; method in brief: as §3
[8] = target: RAC-alpha serine/threonine-protein kinase (Homo sapiens) (UniProt P31749); experiment: Inhibition of AKT phosphorylation in human CL1-0 cells by Western blot; format: cell-based
Method in brief: (§4)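 Western blot of CL1-0 cells after 24 h at increasing concentrations; probed for p-Akt, Akt and IκB; 50 µg lysate on 10% SDS-PAGE, HRP secondary, chemiluminescence on film.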

CL1-0 [9] = experiment: Inhibition of TNF-alpha-induced NF-kappaB transcriptional in human CL1-0 cells by luciferase reporter gene assay; format: cell-based
Method in brief: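 CL1-0 cells transiently co-transfected with pNF-κB-Luc (0.2 µg) and pSV-β-galactosidase (1 µg) via lipofectamine; after 20 h switched to serum-free medium, pretreated 1 h, then stimulated with TNF-α for 4 h; luciferase normalized to β-galactosidase; n=3 independent transfections, mean ± SD.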

A549 [10] = experiment: Decrease in NF-kappaB1 binding affinity to NF-kappaB response element on COX2 promoter in human A549 cells by chromatin immunoprecipitation assay; format: functional, cell-based; method in brief: as §2
CL1-0 [11] = experiment: Increase in IkappaB protein level in human CL1-0 cells by Western blot; format: functional, cell-based; method in brief: as §4
CL1-0 [12] = experiment: Effect on p27 protein expression in human CL1-0 cells at 0.5 ug/mL after 24 hrs by Western blot; format: functional, cell-based
Method in brief: (§5)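 CL1-0 cells exposed to rising concentrations for 24 h, or to 0.5 µg/mL over a time course; 50 µg lysate resolved by 10% SDS-PAGE, blotted, probed with cyclin/CDK-inhibitor antibodies in TBS-Tween/5% milk, HRP secondary, chemiluminescent film detection.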

[13] = Cell cycle arrest in human CL1-0 cells assessed as accumulation at G2/M phase after 16 hrs by flow cytometry; format: functional, cell-based; method in brief: as §3
[14] = Cell cycle arrest in human CL1-0 cells assessed as accumulation at G2/M phase after 6 hrs by flow cytometry; format: functional, cell-based; method in brief: as §3
CL1-0 [15] = experiment: Decrease in COX2 protein level in TNF-alpha-stimulated human CL1-0 cells by Western blot; format: functional, cell-based; method in brief: as §1
[16] = Cell cycle arrest in human CL1-0 cells assessed as accumulation at S phase after 2 hrs by flow cytometry; format: functional, cell-based; method in brief: as §3
CL1-0 [17] = experiment: Induction of cyclin D1 protein accumulation in human CL1-0 cells at 0.5 ug/mL after 24 hrs by Western blot; format: functional, cell-based; method in brief: as §5
CL1-0 [18] = experiment: Effect on cyclin A protein expression in human CL1-0 cells at 0.5 ug/mL after 24 hrs by Western blot; format: functional, cell-based; method in brief: as §5
CL1-0 [19] = experiment: Induction of apoptosis in human CL1-0 cells assessed as PARP1 cleavage by Western blot; format: functional, cell-based
[20] = Cell cycle arrest in human CL1-0 cells assessed as decrease in accumulation at G0/G1 phase by flow cytometry; format: functional, cell-based; conditions: TDE = time-dependent effect; method in brief: as §3
CL1-0 [21] = experiment: Induction of cyclin B1 protein accumulation in human CL1-0 cells at 0.5 ug/mL after 24 hrs by Western blot; format: functional, cell-based; method in brief: as §5
[22] = target: T1, Inhibitor of nuclear factor kappa-B kinase subunit beta (Homo sapiens) (UniProt O14920); experiment: Effect on IKK-beta activity in TNF-alpha-stimulated human CL1-0 cells by Western blot; format: cell-based; method in brief: as §1
T1 sequence (whole entry): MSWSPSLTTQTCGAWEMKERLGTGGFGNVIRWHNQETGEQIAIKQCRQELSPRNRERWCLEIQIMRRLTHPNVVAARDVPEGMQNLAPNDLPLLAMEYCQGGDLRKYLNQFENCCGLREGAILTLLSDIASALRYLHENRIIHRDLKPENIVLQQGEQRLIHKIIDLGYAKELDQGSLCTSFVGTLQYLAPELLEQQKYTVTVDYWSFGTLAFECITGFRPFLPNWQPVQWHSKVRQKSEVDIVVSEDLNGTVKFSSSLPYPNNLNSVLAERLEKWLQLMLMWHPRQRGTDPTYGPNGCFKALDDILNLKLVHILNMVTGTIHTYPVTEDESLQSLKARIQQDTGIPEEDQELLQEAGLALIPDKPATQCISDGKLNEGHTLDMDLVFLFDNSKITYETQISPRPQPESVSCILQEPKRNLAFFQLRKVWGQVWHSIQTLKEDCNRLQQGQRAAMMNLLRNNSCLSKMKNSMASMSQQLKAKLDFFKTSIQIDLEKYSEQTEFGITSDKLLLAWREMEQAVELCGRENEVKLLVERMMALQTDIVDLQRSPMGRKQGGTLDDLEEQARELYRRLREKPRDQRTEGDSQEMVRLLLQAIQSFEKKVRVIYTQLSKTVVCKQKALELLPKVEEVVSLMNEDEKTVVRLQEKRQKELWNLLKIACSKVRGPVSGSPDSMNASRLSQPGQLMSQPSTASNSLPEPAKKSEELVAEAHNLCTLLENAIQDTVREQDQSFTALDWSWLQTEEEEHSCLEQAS

[23] = Cell cycle arrest in human CL1-0 cells assessed as accumulation at G0/G1 phase after 16 hrs by flow cytometry; format: functional, cell-based; method in brief: as §3
[24] = Cell cycle arrest in human CL1-0 cells assessed as accumulation at G0/G1 phase after 12 hrs by flow cytometry; format: functional, cell-based; method in brief: as §3
CL1-0 [25] = experiment: Effect on p21 protein expression in human CL1-0 cells at 0.5 ug/mL after 24 hrs by Western blot; format: functional, cell-based; method in brief: as §5

Sequence of RAC-alpha serine/threonine-protein kinase (Homo sapiens) (P31749 whole entry): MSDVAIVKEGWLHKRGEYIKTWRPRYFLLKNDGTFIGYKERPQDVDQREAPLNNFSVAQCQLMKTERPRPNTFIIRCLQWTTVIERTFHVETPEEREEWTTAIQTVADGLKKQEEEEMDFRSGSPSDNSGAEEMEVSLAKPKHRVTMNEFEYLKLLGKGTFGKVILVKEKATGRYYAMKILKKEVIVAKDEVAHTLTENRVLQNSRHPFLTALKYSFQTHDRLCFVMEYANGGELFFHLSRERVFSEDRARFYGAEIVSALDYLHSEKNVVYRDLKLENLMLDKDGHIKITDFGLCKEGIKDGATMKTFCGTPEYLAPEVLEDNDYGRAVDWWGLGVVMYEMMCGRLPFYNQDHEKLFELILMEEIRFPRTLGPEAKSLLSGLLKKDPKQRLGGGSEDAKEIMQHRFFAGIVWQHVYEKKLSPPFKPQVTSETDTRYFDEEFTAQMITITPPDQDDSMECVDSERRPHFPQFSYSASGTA

For COc1ccc2c(CN3CCC(CO)CC3)cc3cc4c(cc3c2c1)OCO4, the Activity (CL1-0 [1]) was “Active”, the Activity (A549 [2]) was “Active” and the Activity (CL1-0 [3]) was “Active”. It also gave an Activity [4] of 20.9%, an Activity [5] of 25.4% and an Activity [6] of 27%. For the same compound, the Activity [7] was 43.8%, the Activity [8] was “Dose-dependent effect” and the Activity (CL1-0 [9]) was “Dose-dependent effect”. The Activity (A549 [10]) was “Active”, the Activity (CL1-0 [11]) was “Dose-dependent effect” and the Activity (CL1-0 [12]) was “inactive”. For the same compound, the Activity [13] was 33.6%, the Activity [14] was 24.3% and the Activity (CL1-0 [15]) was “Active”. The Activity [16] was 15.1%, the Activity (CL1-0 [17]) was “Active” and the Activity (CL1-0 [18]) was “inactive”. The Activity (CL1-0 [19]) was “Active”, the Activity [20] was “tde” and the Activity (CL1-0 [21]) was “Active”. For the same compound, the Activity [22] was “inactive”, the Activity [23] was 20.4% and the Activity [24] was 41.7%. The Activity (CL1-0 [25]) was “inactive”.

Source: ChEMBL document CHEMBL1153963, “Phenanthrene-based tylophorine-1 (PBT-1) inhibits lung cancer cell growth through the Akt and NF-kappaB pathways” (J Med Chem, 2009)
